Experimental data: ChEMBL document CHEMBL3112547, “Surface plasmon resonance using the catalytic domain of soluble guanylate cyclase allows the detection of enzyme activators” (Bioorg Med Chem Lett, 2014)
Calls of active or inactive are those of the source. The rule behind the calls is not given here.

What was measured:
[1] = target: T1, Soluble guanylate cyclase alpha1/beta1 complex (Homo sapiens) (UniProt Q02153+Q02108); experiment: Binding affinity to sGC subunit alpha-1/beta-1 catalytic domain (unknown origin) assessed as occupancy relative to control; format: protein-complex assay
Method in brief: (§1)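 Compounds at 100 μM in DMSO-containing running buffer, 25 °C. Injection and dissociation 30 s each, triplicate. Responses double-referenced, DMSO-corrected, control subtracted; occupancy is the fraction of immobilised sites bound, assuming 1:1 stoichiometry.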

[2] = target: T1, Soluble guanylate cyclase alpha1/beta1 complex (Homo sapiens); experiment: Activation of human recombinant sGC subunit alpha-1/beta-1 using GTP as substrate assessed as cGMP production measured per ng of protein at 100 uM treated prior to DEA/NO addition measured after 2 mins by radioimmunoassay in presence of Mg2+; format: protein-complex assay
[3] = target: T1, Soluble guanylate cyclase alpha1/beta1 complex (Homo sapiens); experiment: Binding affinity to full-length human recombinant sGC subunit alpha-1/beta-1 at 100 uM after 30 seconds by SPR analysis; format: protein-complex assay
Method in brief: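 Compounds at 100 μM in running buffer (10 mM HEPES pH 7.4, 150 mM NaCl, 3 mM EDTA, 0.05% P20, 1 mM DTT, 10 mM MgCl2, 5% DMSO), 25 °C. Injection and dissociation 30 s each, triplicate.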

[4] = Solubility of the compound in assay buffer in presence of 5% DMSO; format: physicochemical
[5] = target: T1, Soluble guanylate cyclase alpha1/beta1 complex (Homo sapiens); experiment: Binding affinity to sGC subunit alpha-1/beta-1 catalytic domain (unknown origin) at 100 uM after 30 seconds by SPR analysis; format: protein-complex assay; method in brief: as §1

Structure (SMILES) | Occ [1] | Activity [2] | Activity [3] | solubility [4] | Activity [5]
CC(=O)n1nc(-c2nc(CN)no2)c2ccccc21 | 20% | 4.05 pmol | – | – | –
CC(C)(C)OC(=O)NCc1noc(-c2nn(Cc3ccc4c(c3)OCO4)c3ccccc23)n1 | 40% | 15.6 pmol | Active | – | –
Nc1nc(-c2nn(Cc3ccccc3F)c3ncccc23)ncc1C1CC1 | – | – | – | Insoluble | –
Cc1oncc1Cn1nc(-c2nc(CN)no2)c2ccccc21 | 34% | 9.09 pmol | Active | – | –
O=C(O)CCCCN(CCc1ccccc1OCc1ccc(CCc2ccccc2)cc1)Cc1ccc(C(=O)O)cc1 | – | – | Active | – | inactive
COc1ccc(Cn2nc(-c3nc(CN)no3)c3ccccc32)cc1 | 21% | 2.33 pmol | inactive | – | inactive

The next lines start with the values.

Occ [1] | Activity [2] | Activity [3] | solubility [4] | Activity [5] | Structure (SMILES)
90% | 14.3 pmol | Active | – | – | Cc1ccc(Cn2nc(-c3nc(CN)no3)c3ccccc32)cc1
28% | 2.72 pmol | – | – | – | NCc1noc(-c2c3ccccc3nn2CCn2ccnc2)n1
96% | 9.11 pmol | – | – | – | NCc1noc(-c2c3ccccc3nn2Cc2ccc3c(c2)OCO3)n1
62% | 2.23 pmol | – | – | – | CC(=O)Nc1ccc(Cn2nc(-c3nc(CNC(=O)OC(C)(C)C)no3)c3ccccc32)cc1
94% | 2.08 pmol | – | – | – | NCc1noc(-c2c3ccccc3nn2Cc2cccc(Cl)c2)n1
101% | 3.22 pmol | Active | – | – | Cc1ccccc1Cn1nc(-c2nc(CN)no2)c2ccccc21
